# Tests used:
# [1] = target: T1, Plasminogen activator inhibitor 1 (Homo sapiens, UniProt P05121); test: Plasminogen Activator Inhibitor-1 (PAI-1) activity was determined by inhibition of Urokinase-type plasminogen activator using primary assay
# How it was run: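 Human recombinant PAI-1 (6 nM) preincubated with compound for 2 min at room temperature in 50 mM Tris-HCl, 150 mM NaCl, 2.5 mM CaCl2, 0.1% PEG 6000, pH 7.5. Human kidney urokinase (0.0175 units/mL) added for a further 2 min, then chromogenic substrate S2444. Rate of absorbance change read at 405 nm. Controls with uPA alone and uPA plus PAI-1 on each plate. IC50 taken from dose-response curve fit.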
# [2] = Bioavailability in rat (cannulated) (dose 2 mg/kg); assay type: ADME, organism-based; details: in vivo
# How it was run: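 Given intravenously and orally at 2 mg/kg to cannulated conscious rats. Vehicle: 94% PEG/2% 0.1HCl/4% EtOH solution.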
# [3] = target: T1, Plasminogen activator inhibitor 1; test: Plasminogen Activator Inhibitor-1 (PAI-1) activity was determined using plasma clot lysis assay; assay type: functional, cell-free
# How it was run: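 Pooled human plasma diluted 1:3 in 150 mM NaCl, 2 mM CaCl2, 20 mM Hepes, pH 7.4. Clotting started with human thrombin (30 nM), with exogenous human tPA (4 nM) present. Lysis followed at 37 °C by absorbance at 405 nm.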
# T1 sequence (P05121 whole entry): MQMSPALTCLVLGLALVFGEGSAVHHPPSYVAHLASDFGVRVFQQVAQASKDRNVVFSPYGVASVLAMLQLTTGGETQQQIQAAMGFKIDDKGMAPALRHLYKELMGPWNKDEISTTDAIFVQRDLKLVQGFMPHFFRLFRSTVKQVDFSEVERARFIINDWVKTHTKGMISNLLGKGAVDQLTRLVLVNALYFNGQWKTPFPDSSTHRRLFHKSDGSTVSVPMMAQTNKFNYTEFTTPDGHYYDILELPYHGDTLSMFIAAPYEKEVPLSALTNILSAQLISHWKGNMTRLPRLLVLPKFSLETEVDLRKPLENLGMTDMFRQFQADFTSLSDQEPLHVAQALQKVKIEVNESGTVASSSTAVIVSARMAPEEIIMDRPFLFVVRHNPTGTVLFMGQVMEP
IC50 [1],bioavailability [2],IC50 [3],Compound
2.2 µM,–,–,CC(C)[C@@H]1CC[C@@H](C)C[C@H]1OCC(=O)Nc1cc(N2CCCC2C(=O)O)ccc1[N+](=O)[O-] (some centres undefined)
0.6 µM,–,–,COc1cc(C(=O)O)c(Oc2c(CNc3ccc(CNC(=O)CO[C@@H]4C[C@H](C)CC[C@H]4C(C)C)cc3)c(O)cc(C)c2C(N)=O)c(O)c1C
0.5 µM,–,–,COc1cccc(CNc2ccc(CNC(=O)CO[C@@H]3C[C@H](C)CC[C@H]3C(C)C)cc2)c1Oc1ncccc1C(=O)O
2.7 µM,–,–,CC(C)[C@@H]1CC[C@@H](C)C[C@H]1OCC(=O)NCc1ccc(NCc2cc([N+](=O)[O-])ccc2O)cc1
0.94 µM,< 10%,0.01 µM,CC(C)[C@@H]1CC[C@@H](C)C[C@H]1OCC(=O)Nc1cc(N2CCC(C(=O)O)CC2)ccc1[N+](=O)[O-]
1.2 µM,94%,0.1 µM,COc1cccc(CNc2ccc(CNC(=O)CO[C@@H]3C[C@H](C)CC[C@H]3C(C)C)cc2)c1Oc1ccc([N+](=O)[O-])cc1C(=O)O
2.9 µM,–,–,CC(C)[C@@H]1CC[C@@H](C)C[C@H]1OCC(=O)Nc1cc(N2CC(C(=O)O)C2)ccc1[N+](=O)[O-]
1.8 µM,–,–,COc1cc(C(=O)O)c(Oc2c(CNc3ccc(CNC(=O)CO[C@@H]4C[C@H](C)CC[C@H]4C(C)C)cc3)c(O)cc(C)c2C(=O)O)c(O)c1C
0.53 µM,–,–,COc1cc(C(=O)O)c2c(c1C)OC(=O)c1c(C)cc(O)c(CNc3ccc(NC(=O)CO[C@@H]4C[C@H](C)CC[C@H]4C(C)C)nc3)c1O2
3.9 µM,–,–,COc1cc(C(=O)O)c2c(c1C)OC(=O)c1c(C)cc(O)c(CNc3ccc(CCNC(=O)CO[C@@H]4C[C@H](C)CC[C@H]4C(C)C)cc3)c1O2
0.4 µM,< 10%,0.1 µM,CC(C)[C@@H]1CC[C@@H](C)C[C@H]1OCC(=O)Nc1cc(Oc2cccc(C(=O)O)c2)ccc1[N+](=O)[O-]
> 15 µM,–,–,CC(C)[C@@H]1CC[C@@H](C)C[C@H]1OCC(=O)NCc1ccc(NCc2ccccc2)cc1
> 15 µM,–,–,CC(C)[C@@H]1CC[C@@H](C)C[C@H]1OCC(=O)NCc1ccc(NCc2ccccc2Oc2ccccc2)cc1
> 15 µM,–,–,CC(C)[C@@H]1CC[C@@H](C)C[C@H]1OCC(=O)NCc1ccc(NCc2ccncc2)cc1
0.71 µM,–,–,CC(C)[C@@H]1CC[C@@H](C)C[C@H]1OCC(=O)NCc1ccc(NCc2c(F)cccc2Oc2c(O)cccc2C(=O)O)cc1
5 µM,–,–,CCCN(Cc1ccc(NCc2c(O)cc(C)c3c2Oc2c(C(=O)O)cc(OC)c(C)c2OC3=O)cc1)C(=O)CO[C@@H]1C[C@H](C)CC[C@H]1C(C)C
0.9 µM,–,–,CC(C)[C@@H]1CC[C@@H](C)C[C@H]1OCC(=O)Nc1cc(N[C@H]2CC[C@@H](C(=O)O)CC2)ccc1[N+](=O)[O-]

IC50 [1],bioavailability [2],IC50 [3],Compound
1.4 µM,–,–,COc1ccc(Oc2ccccc2CNc2ccc(CNC(=O)CO[C@@H]3C[C@H](C)CC[C@H]3C(C)C)cc2)c(C(=O)O)c1
1.1 µM,–,–,CC(C)[C@@H]1CC[C@@H](C)C[C@H]1OCC(=O)Nc1cc(N[C@H]2CC[C@H](C(=O)O)CC2)ccc1[N+](=O)[O-]
0.7 µM,–,–,COc1cccc(CNc2ccc(CNC(=O)CO[C@@H]3C[C@H](C)CC[C@H]3C(C)C)cc2)c1Oc1ccc(N)cc1C(=O)O
1.4 µM,–,–,COc1cc(C(=O)O)c2c(c1C)OC(=O)c1c(C)cc(O)c(CNc3cccc(CNC(=O)CO[C@@H]4C[C@H](C)CC[C@H]4C(C)C)c3)c1O2
0.89 µM,–,–,CC(C)[C@@H]1CC[C@@H](C)C[C@H]1OCC(=O)Nc1cc(N2CCCC(C(=O)O)C2)ccc1[N+](=O)[O-] (some centres undefined)
1.4 µM,23%,0.1 µM,COc1cc(C(=O)O)c2c(c1C)OC(=O)c1c(C)cc(O)c(CNc3ccc(CNC(=O)CO[C@@H]4C[C@H](C)CC[C@H]4C(C)C)cc3)c1O2
2.6 µM,–,–,CC(C)[C@@H]1CC[C@@H](C)C[C@H]1OCC(=O)NCc1ccc(NCc2cc([N+](=O)[O-])ccc2Oc2cc(Oc3ccccc3)ccc2C(=O)O)cc1
1.1 µM,–,–,COc1cc(C(=O)O)c2c(c1C)OC(=O)c1c(C)cc(O)c(CNc3ccc(NC(=O)CO[C@@H]4C[C@H](C)CC[C@H]4C(C)C)cc3)c1O2
> 15 µM,–,–,COc1cc(C(=O)O)c2c(c1C)OC(=O)c1c(C)cc(O)c(CN3CCC(NC(=O)CO[C@@H]4C[C@H](C)CC[C@H]4C(C)C)CC3)c1O2
0.71 µM,–,–,CC(C)[C@@H]1CC[C@@H](C)C[C@H]1OCC(=O)NCc1ccc(NCc2cc([N+](=O)[O-])ccc2Oc2ccccc2C(=O)O)cc1
2.9 µM,–,–,CC(C)[C@@H]1CC[C@@H](C)C[C@H]1OCC(=O)Nc1cc(N2CCCCC2C(=O)O)ccc1[N+](=O)[O-] (some centres undefined)
7.8 µM,–,–,CC(C)[C@@H]1CC[C@@H](C)C[C@H]1OCC(=O)NCc1ccc(NCc2cccc(C(=O)O)c2)cc1
> 15 µM,–,–,CC(C)[C@@H]1CC[C@@H](C)C[C@H]1OCC(=O)NCc1ccc(NCc2ccccc2S(=O)(=O)O)cc1
2.6 µM,–,–,CC(C)[C@@H]1CC[C@@H](C)C[C@H]1OCC(=O)Nc1cc(Oc2ccc(C(=O)O)cn2)ccc1[N+](=O)[O-]
0.38 µM,24%,0.01 µM,CC(C)[C@@H]1CC[C@@H](C)C[C@H]1OCC(=O)Nc1cc(Oc2ccc(C(=O)O)cc2)ccc1[N+](=O)[O-]
3.2 µM,–,–,CC(C)[C@@H]1CC[C@@H](C)C[C@H]1OCC(=O)NCc1ccc(NCc2ccc(C(=O)O)cc2)cc1
1.4 µM,–,–,COc1ccc(Oc2cccc(F)c2CNc2ccc(CNC(=O)CO[C@@H]3C[C@H](C)CC[C@H]3C(C)C)cc2)c(C(=O)O)c1
